High-throughput results as filed in PubChem.
The list is not random: actives were taken first. Their share in the collection is about 1.9%.
MT1-MMP act inh: blockers of MT1-MMP proenzyme processing, primary screen, HT1080 RFP-PRO-GFP cells, GFP/RFP fluorescence; AID 651647, 2012; GFP/RFP ratio fluorescence, overnight; percent of plate control window, DMSO zero; hit rate 0.061% among 360,000; GFP/RFP ratio change, % at 20 µM; Matrix metalloproteinase-14 (Homo sapiens), P50281;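 active = GFP/RFP ratio change of at least 30% with cell ATP level not reduced by more than half and red fluorescence within 50% of control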
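Assay system – RFP-PRO-GFP reporter HT1080 cells · Compound dosing – single dose of 20 µM compound, 1% DMSO final · Incubation – overnight compound exposure at 37 °C · Measure – GFP/RFP fluorescence ratio · Benchmarks – DMSO wells and RFP-L50D-GFP cells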
NR1D1 modulator: modulators of Rev-erb alpha DNA binding, primary screen, biochemical, FITC-DNA, fluorescence polarization, uHTS; Nuclear receptor subfamily 1 group D member 1 (Homo sapiens), P20393; hit rate 0.79% among 370,000; AID 1259318, 2017; activity, % at 10 µM; Rev-erbα–FITC-DNA binding, 90 min;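 active = activity above about 14%, limit read from the data; passing the limit was not always enough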;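 note: 0% = DMSO wells with 35 nM protein and 100% = DMSO wells with 750 nM protein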
SKN-1 inh: suppressors of acrylamide-induced Pgst-4::GFP reporter in worms, primary screen, SKN-1 inhibitor project, whole organism, uHTS, GFP/RFP fluorescence ratio, strain VP596 | inhibition, % at 21.8 µM | C. elegans VP596 Pgst-4::GFP/RFP ratio, 24 h | hit rate 0.49% among 360,000;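 active = interference check ratio from 0.5 to 1.5 plus GFP to RFP signal ratio inhibition reaching or exceeding a fixed threshold, cut at about 30% in these data, passing the limit was not always enough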
NR2E3 ag-1: NR2E3 agonists in two-hybrid cells, primary screen, cell-based, luminescence, CHO-S, Gal4-NCOR/VP16-NR2E3. inhibition of corepressor binding, % at 3.98 µM. Photoreceptor-specific nuclear receptor (Homo sapiens), Q9Y5X4. hit rate 0.35% among 360,000. luciferase;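 active = inhibition above the mean of all tested compounds plus 3 SD, cut at about 70% in these data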;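 note: 0% = DMSO with NR2E3 transfected cells and 100% = cells lacking NR2E3 construct; higher means lower luciferase signal from less NR2E3 corepressor binding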
Target sequence (Q9Y5X4 whole entry, looked up, the tested form may be a part): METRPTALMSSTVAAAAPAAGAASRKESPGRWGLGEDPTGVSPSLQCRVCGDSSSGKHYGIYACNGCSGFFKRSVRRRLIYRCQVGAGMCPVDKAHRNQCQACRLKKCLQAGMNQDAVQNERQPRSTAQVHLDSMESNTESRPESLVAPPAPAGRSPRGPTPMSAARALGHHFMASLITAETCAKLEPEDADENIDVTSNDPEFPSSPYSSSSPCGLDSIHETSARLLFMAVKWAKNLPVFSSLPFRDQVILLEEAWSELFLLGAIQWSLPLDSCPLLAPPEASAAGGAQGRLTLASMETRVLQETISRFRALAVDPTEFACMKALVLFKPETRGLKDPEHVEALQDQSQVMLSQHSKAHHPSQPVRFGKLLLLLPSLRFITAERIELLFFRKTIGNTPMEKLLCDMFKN
NR2E3 ag-2: inhibitors of NR2E3-RetCOR corepressor binding, primary screen, NR2E3 agonist project, biochemical, TR-FRET, GST-NR2E3, biotin-RetCOR | inhibition of corepressor binding, % at 4.78 µM | Photoreceptor-specific nuclear receptor (Homo sapiens), Q9Y5X4 | 1536-well | hit rate 0.12% among 320,000;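 active = percent inhibition above the cutoff of mean plus 3 SD of all tested compounds, set per screening campaign, cut at about 20% in these data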;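 note: 0% = DMSO wells and 100% = biotin wells as full block of FRET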
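Format: 1536-well format; test system: GST-NR2E3 and biotin-RetCOR proteins; read-out basis: percent inhibition of TR-FRET ratio; timing: 5 h incubation at 4 °C; detection: time-resolved FRET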
PG9 binder: binders of HIV-1 gp120 antibody PG9, primary screen, biochemical, TR-FRET | TR-FRET gp120-PG9 antibody binding | inhibition, % at 6.7 µM | hit rate 0.43% among 360,000 | AID 624416, 2012; in the data active = inhibition above about 8.5%
* = called active by the depositor.

`Cc1cccc(Nc2ncnc3ccc(Br)cc23)c1` gave MT1-MMP act inh -9, NR1D1 modulator 10, SKN-1 inh -1, NR2E3 ag-1 -10, NR2E3 ag-2 7 and PG9 binder 0.
`OC(CN1CCN(C(c2ccccc2)c2ccccc2)CC1)c1ccccc1` (stereo not given) gave MT1-MMP act inh 0, SKN-1 inh 40*, NR2E3 ag-1 8 and NR2E3 ag-2 -1.
For O=C(CN(CCc1ccccc1)S(=O)(=O)c1ccc(Cl)s1)N1CCOCC1 the results were NR1D1 modulator 0.
For Nc1ccc2nc(-c3ccccc3)sc2c1 the results were MT1-MMP act inh -6, NR1D1 modulator -5, SKN-1 inh 82*, NR2E3 ag-1 -118, NR2E3 ag-2 0 and PG9 binder 2.
For COc1cc(NC(=O)CSc2nc3ccccc3cc2C)c(C(=O)O)cc1OC the results were MT1-MMP act inh 2, NR1D1 modulator -4, SKN-1 inh 5, NR2E3 ag-1 -22, NR2E3 ag-2 1 and PG9 binder -2.
For Cc1cccc(/N=C2/NC(=O)C(Cc3ccccc3)S2)n1 (stereo not given) the results were MT1-MMP act inh 2, NR1D1 modulator 5, SKN-1 inh 15, NR2E3 ag-1 -23, NR2E3 ag-2 4 and PG9 binder 8.
O=C1/C(=C/c2cccs2)CCC/C1=C\c1cccs1 was read as MT1-MMP act inh -10, NR1D1 modulator -9, SKN-1 inh 38*, NR2E3 ag-1 -104, NR2E3 ag-2 0 and PG9 binder -1.
`CC(=O)C1=C(C)N(Cc2ccc(F)cc2)C(=S)NC1c1cccc(Br)c1` (stereo not given) gave NR1D1 modulator -1 and PG9 binder -2.
Screening Nc1ccc(N=Nc2ccccc2)cc1[N+](=O)[O-] returned MT1-MMP act inh 6, NR1D1 modulator 11, SKN-1 inh 57*, NR2E3 ag-1 -80 and PG9 binder -1.
For O=S(=O)(c1cccc2c(S(=O)(=O)N3CCCC3)cccc12)N1CCCC1 the results were MT1-MMP act inh -2, NR1D1 modulator 10, SKN-1 inh 36*, NR2E3 ag-1 -9, NR2E3 ag-2 2 and PG9 binder 1.
For Clc1ccc(OCc2cnc(Cl)s2)cc1 the results were MT1-MMP act inh 2, NR1D1 modulator 8, SKN-1 inh 61*, NR2E3 ag-1 -14, NR2E3 ag-2 0 and PG9 binder -1.
Screening Cc1cc(C)cc(-n2c(C)cc(C=C(C#N)C#N)c2C)c1 returned MT1-MMP act inh 1, NR1D1 modulator 9, SKN-1 inh -4, NR2E3 ag-1 0, NR2E3 ag-2 4 and PG9 binder 28*.
`O=C(C1CCC(Cn2c(=S)[nH]c3ccccc3c2=O)CC1)N1CCN(c2ccccc2)CC1` (stereo not given) gave MT1-MMP act inh -4, NR1D1 modulator 5, SKN-1 inh 22, NR2E3 ag-1 -16, NR2E3 ag-2 2 and PG9 binder -2.
Cc1ccc(C(=O)N2CCC[C@@H]2C(=O)N2CCC[C@H]2C(=O)NCc2ccccc2)cc1C was read as NR1D1 modulator -5 and PG9 binder 0.
COc1cc(/C=C(\C#N)C(=O)Nc2ccccc2F)ccc1OCCN1CCOCC1 was read as MT1-MMP act inh -6, NR1D1 modulator 0, SKN-1 inh 9, NR2E3 ag-1 -30, NR2E3 ag-2 0 and PG9 binder -2.
`CN(C)CCN1C(=O)C(O)=C(C(=O)c2cc3ccccc3o2)C1c1ccc(N(C)C)cc1` (stereo not given) gave MT1-MMP act inh -3, NR1D1 modulator -6, SKN-1 inh 8, NR2E3 ag-1 -11, NR2E3 ag-2 -2 and PG9 binder -2.
